Tested on: MS2 coat protein
Assay: apparent Kd, MS2 coat protein; higher = weaker binding; RNA-MaP array; FMN 200 µM where present
How it was run: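 Binding was read on Illumina sequencing-chip clusters where stalled E. coli RNA polymerase had transcribed each design. A titration of SNAP-549-labelled MS2 coat protein began at 0.7 or 1.5 nM and doubled to 3 µM, once without ligand and once with constant ligand, in 100 mM Tris-HCl pH 7.5, 80 mM KCl, 4 mM MgCl2, BSA, DTT, yeast tRNA and Tween-20. The apparent Kd is the median of filtered per-cluster binding-curve fits, based on green signal normalised to red-channel RNA signal and control-cluster median Fmax.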

[1] = designed as: OFF switch for flavin mononucleotide, no ligand
[2] = ligand present: flavin mononucleotide, designed as: OFF switch for flavin mononucleotide
[3] = designed as: ON switch for flavin mononucleotide, no ligand
[4] = ligand present: flavin mononucleotide, designed as: ON switch for flavin mononucleotide

UGAUAGGACAGAGGAUAUACGUAUAGUUACCUCUACAUGAGGAUCACCCAUGUAGAAGGCUGUCCUAUCUAAGUCGGAAACGAC
apparent Kd [1]: 4.77 nM | apparent Kd [2]: 5.78 nM

UGAUAAUACGUCAGGAUAUGCGUCAUAGAGAAGUGGUAGAAGGGACAUGAGGAUCACCCAUGUUUUGGGUUAUA
apparent Kd [1]: 132 nM | apparent Kd [2]: 93.5 nM

AGAGAAUACUCAGGAUAUCUUAAUAGAAAGAGUAGAGAAGGGAGACAUGAGGAUCACCCAUGUGAAGUCUUGAGACUACAUGGU
apparent Kd [1]: 367 nM | apparent Kd [2]: 470 nM

GUUUUGGGAGGAUAUAUGUGGAUUAUUUUUAUAUGUUAUUUACAUGAGGAUCACCCAUGUAGAAGGUCUAGAGC
apparent Kd [1]: 163 nM | apparent Kd [2]: 249 nM

AGCUGUGGCCGAGGAUAUCUGAAAACUCAAACCGAAAUAUAAUCGGACAUGAGGAUCACCCAUGUAGAGAAGGCGGUCUCAGCA
apparent Kd [1]: 53 nM | apparent Kd [2]: 117 nM

AACAUGCUAGGAUAUACAAGACAAAUUGGGCAUCCGCAUGGACAUGAGGAUCACCCAUGUAGAAGGAGUAUAAA
apparent Kd [1]: 167 nM | apparent Kd [2]: 278 nM

GCCGGUUCAGUUAGGAUAUUCGACACACCUCUCUAGAAGAAGGAACAUGAGGAUCACCCAUGUGAUUCCUACCG
apparent Kd [1]: 46.7 nM | apparent Kd [2]: 56.6 nM

AGAUUCAUGGCCCGUUCGGGCUCACAUGAGGAUCACCCAUGUGAGGAUAUGAUGUACCUGAUUCAUCAGAAGGCGCAUGCGAAA
apparent Kd [1]: 7.69 nM | apparent Kd [2]: 20.8 nM

UGGGACGUGGGAGGAUAUCGGCCUGUAACAGUACGAGAAGGCCCAGUCCAAUAACAGACGGACAUGAGGAUCACCCAUGUCUCA
apparent Kd [3]: 43.2 nM | apparent Kd [4]: 14.3 nM

AAAAAGUCAGGAUAUGCGAAGGCGUCUGAUAGACGAGGCUAGCAGAAGGGACAUGAGGAUCACCCAUGUAAAGA
apparent Kd [1]: 27.2 nM | apparent Kd [2]: 55.1 nM

CCUCUACAUGAGGAUCACCCAUGUGAGGAUAUGCGAGGCGCGCCCGAUAGGCGCGCCGGUAGAAGGCAUGUGGU
apparent Kd [1]: 23.5 nM | apparent Kd [2]: 50.5 nM

CAUUAAUUGAUUAUUGAAUAUUUACAGGAUAUGUAACAUGAGGAUCACCCAUGUAAACAUGGAUUACAGAAGGGUAUUUAUAGA
apparent Kd [1]: 37 nM | apparent Kd [2]: 26.1 nM

UCGGCGCGAGGAUAUGCGGUUCCUGCUUCGGGCCGGAGCGUACAUGAGGAUCACCCAUGUAGAAGGCGCGCCGC
apparent Kd [1]: 14.2 nM | apparent Kd [2]: 14.6 nM

UGUGAGUUGAUGUUAGAUAGGAGAACAUGAGGAUCACCCAUGUAGGAUAUUCAAAGACGAAGAUAGAAGAAGGACAUAGGUAUC
apparent Kd [1]: 24.8 nM | apparent Kd [2]: 66.2 nM

AAUAUGAGCUGGAAUAACCUAGAAACAUGAGGAUCACCCAUGUAGGAUAUCAGCACGAUAAGUGCUGAGAAGGACAACCAGCUC
apparent Kd [1]: 14.3 nM | apparent Kd [2]: 15.2 nM

GUAAAGUGAGGAUAUGCUGGAGGUGUAUUCUACGUGUCGAAACAUGAGGAUCACCCAUGUAGAAGGCACGGGCG
apparent Kd [1]: 10.2 nM | apparent Kd [2]: 13.1 nM

CCUAGUCACUCACAUGAGGAUCACCCAUGUCGGUGCCGCCGACAGGAUAUCUAAAUGUAAAAUCUAGAGAAGGGUCGAACCAUC
apparent Kd [3]: 455 nM | apparent Kd [4]: 609 nM

CCCACGUGUGCAGGAUAUCCCACGAGCACAACAUGAGGAUCACCCAUGUACCUGAGUCUCGGAACGGAGAAGGGUACAUGUUAU
apparent Kd [3]: 72.4 nM | apparent Kd [4]: 69.1 nM

UACAUCAAUGAAGGAUAUCGAUAUCCAACAUGAGGAUCACCCAUGUUGAGGAUCACCCAUGUAAAUGAGAAGGUUAACAUAACU
apparent Kd [3]: 94.9 nM | apparent Kd [4]: 83.3 nM

CGGUAGGGAGGAUAUCCAAUAUAUGACAUGAGGAUCACCCAUGUUUCCACUCGUACCUCCGGAGAAGGCCCAUCCC
apparent Kd [1]: 19.7 nM | apparent Kd [2]: 20.4 nM

GUGUACAGAGGAUAUACAUGGGCAUGAAAACAUGCAUCUUCACAUGAGGAUCACCCAUGUAGAAGGCUGUACAC
apparent Kd [1]: 24.6 nM | apparent Kd [2]: 16.9 nM

AACAAUCUAUCUGAGGAUAUCAUGAAAAAAACAUGAGGAUCACCCAUGUGCAGGAAAACUGCAUAUGAGAAGGCAGAUAGAUUGC
apparent Kd [3]: 590 nM | apparent Kd [4]: 26.8 nM

GGUUGGCGAGGAUAUACAUGAGGAUCACCCAUGUGGUCCUGUGGCAAAAAAAACCUUUGUAGAAGGCGCGGGUC
apparent Kd [1]: 354 nM | apparent Kd [2]: 285 nM

AAUUAGGUCACAGGAUAUACAACAACCAAUGCUGUAGAAGGGUGACACAUACUUAGCUGACAUGAGGAUCACCCAUGUAACCAC
apparent Kd [3]: 31.4 nM | apparent Kd [4]: 8.87 nM

UUUCGGCAUGUAGGAUAUGGAUCCGAUUAGGAUUUAGAAGGACAUGAGGAUCACCCAUGUGCAUUUAAUUGGUCAUUACCGUUU
apparent Kd [1]: 58.5 nM | apparent Kd [2]: 95.2 nM

UUUAUUAGUUAGAAGGCUUGAUGAAUUACAAUGGACAUGAGGAUCACCCAUGUGUAUUCAUGUCAAGAGGAUAUAGUCAUAUAU
apparent Kd [3]: 39.1 nM | apparent Kd [4]: 17.7 nM

AAAUUUUGUCAAGGAUAUGUAUAAUUGAUUUGAAAACAUGAGGAUCACCCAUGUAUAUUGUGGGAACAGAAGGUGAAUAAGUAA
apparent Kd [1]: 209 nM | apparent Kd [2]: 190 nM

UAUAUAUAGUAAGGAUAUGUAAUAAUUUUAUAAACAGAAGGUACUGACAUGAGGAUCACCCAUGUUUUAGUGUGGGCAUGUAGA
apparent Kd [1]: 83.9 nM | apparent Kd [2]: 151 nM

CAACCACAUGAGGAUCACCCAUGUGAGGAUAUGAUACUAUGUACUUCGGUACAUAGUAUCAGAAGGCACAGGUG
apparent Kd [1]: 82 nM | apparent Kd [2]: 73.4 nM

AAAAACUAAGGAUAUACAUGAGGAUCACCCAUGUAAAAAAUGCAUGGGAAAACCUCAUGUAGAAGGUAGAAAAA
apparent Kd [1]: 20.6 nM | apparent Kd [2]: 17.2 nM

UAUUAUAGCAGUGUAUUAAGAUCACAUGAGGAUCACCCAUGUAGAAGGUAUAAGCAAUAUGCUAAUAAGGAUAUACAACACUGC
apparent Kd [1]: 8.13 nM | apparent Kd [2]: 27.5 nM

CCACUCGAGCAGAAGGCAAUGAGGGUUAUACAUUGAGGAUAUGCUACGUAUGUGGUACAUGAGGAUCACCCAUGUAGCCUAUCU
apparent Kd [3]: 389 nM | apparent Kd [4]: 21.3 nM

CCAAUGUAAGGAUAUGACAAUGGUAUCUUCGGAUACCAUUGUCAGAAGGUACAUGAGGAUCACCCAUGUAUAAA
apparent Kd [1]: 18.7 nM | apparent Kd [2]: 41.1 nM

AAGUCACAUGAGGAUCACCCAUGUCGUAAACGAUGAGGAUAUAGGAAGAAAAAAAAAAAACUAGAAGGUAUUACAA
apparent Kd [3]: 59.8 nM | apparent Kd [4]: 55.9 nM

UAUGUAUUCGUAGGAUAUCCGUUGAAACCGUGUGGAGAAGGACGAACAUGAGGAUCACCCAUGUAUCAUGGUGUAGACAAUUUU
apparent Kd [1]: 75.3 nM | apparent Kd [2]: 288 nM

AUGUCGCACCAGAAGGGUCAACCAAUAAAUUAGACAGGAUAUGGGCGAUAAGUAUGUCGCGACAUGAGGAUCACCCAUGUCCGG
apparent Kd [3]: 11.6 nM | apparent Kd [4]: 5.95 nM

UAUUAGUAAGGAUAUCCUUGCAUGGACGAAAGUCCAUGCAAGGAGAAGGUACAUGAGGAUCACCCAUGUUCAUU
apparent Kd [1]: 17.2 nM | apparent Kd [2]: 17.9 nM

GUCCUACAUGAGGAUCACCCAUGUCAGGAUAUGUAGCGUCCGGGCCAUAAGGCUCGGAGCAGAAGGGACAGGUG
apparent Kd [1]: 13.8 nM | apparent Kd [2]: 18.2 nM

GGAUAGUGAGGAUAUCGAUGUUAGGAGGAGUAGAUAGGAGGCGAGAAGGCACAUGAGGAUCACCCAUGUAUGGA
apparent Kd [1]: 58.7 nM | apparent Kd [2]: 45.5 nM

AACAGUACAGGAUAUACAUGAGGAUCACCCAUGUGAGAAUUUAGCAGCGUACCACACAGUAGAAGGGUAAUGGA
apparent Kd [1]: 28.2 nM | apparent Kd [2]: 25.5 nM

AGUAAGAUGCAGAAGGUGUCAGCUAGUGCUACGACAUGAGGAUCACCCAUGUACUAGGUAGAGUACAAGGAUAUGCAUCUUACA
apparent Kd [3]: 23 nM | apparent Kd [4]: 6.15 nM

GAGUGACAUGAGGAUCACCCAUGUGAGGAUAUCGGACGGACCUUGUUGGCUUCCGCCGCGAGAAGGCACAUCGG
apparent Kd [1]: 201 nM | apparent Kd [2]: 45 nM

CGCCUCAGUUCAGGAUAUGUAUGGGUCUAACGAACAGAAGGGAACAUGAGGAUCACCCAUGUAAAUAGGGCCAAAGGCUUGAUA
apparent Kd [1]: 35.8 nM | apparent Kd [2]: 208 nM

UGUCGGAGCAGAGGAUAUUACAUGAGGAUCACCCAUGUAGGUACCAAUAGCUGGAAACAGCAAUGUAAGAAGGCUGCUCCGACA
apparent Kd [1]: 280 nM | apparent Kd [2]: 408 nM

AGAAACUACGAGAAGGACAUGUGGUCCUUCCAAAACAUGAGGAUCACCCAUGUAGGAUAUCGUAGUUUCAGGAUCGUGAGAUCA
apparent Kd [1]: 11.5 nM | apparent Kd [2]: 4.61 nM

GGUCCACAUGAGGAUCACCCAUGUUAGGAUAUCUCGCCCGAGCCCAUAUGGGCCAGGCAGAGAAGGAAUGUGAA
apparent Kd [1]: 23.7 nM | apparent Kd [2]: 23.5 nM

UUCACGUCAGGAUAUCCAUAUUUCCGAAAUAACGGUACUUUGGAGAAGGGACAUGAGGAUCACCCAUGUCCUCG
apparent Kd [2]: 40.1 nM

GUUAAGGUAGGAUAUACGAGAAUAUAGGGUAGAUAUAUAACACAUGAGGAUCACCCAUGUAGAAGGACCAAUUG
apparent Kd [1]: 33.8 nM | apparent Kd [2]: 95.6 nM

AAUUAACAUGAGGAUCACCCAUGUCGUAUUAUGGGAGGAUAUACGUGGACCGUAGUCCGCGUAGAAGGCCUAAUUA
apparent Kd [3]: 36.6 nM | apparent Kd [4]: 18 nM

Source: the EternaBench riboswitch data
